Drawing on ChEMBL document CHEMBL1122180, “Potential histamine H2-receptor antagonists. 4. Benzylhistamines” (J Med Chem, 1982), this text covers Agonist activity and Antagonist activity for seven compounds.

Assay [1] concerns the target Histamine H1 receptor (Cavia porcellus) (UniProt P31389). The assay can be described thus: In vitro agonist activity against histamine H1-receptor in guinea pig ileum in the presence of atropine (0.5 uM) relative to histamine. The assay is classed as functional, tissue-based. A digest of the protocol: (§1)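 Isolated guinea pig ileum contraction with atropine (0.5 μM). Agonism tested up to 781 μM (0.1% histamine). Relative activity came from cumulative dose–response curves; one compound was run as a 2+2 parallel assay.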

Assay [2] concerns the target Histamine H2 receptor (Cavia porcellus) (UniProt P47747). The experiment in a line: Agonist activity was measured for histamine H2-receptor in guinea pig atrium; -ve; <0.1% of histamine (781 uM/L). As to conditions: Cardiac atrium. The assay is classed as functional, tissue-based.
Assay [3] has the same target. The experiment in a line: Antagonist activity was measured for histamine H2-receptor in guinea pig atrium; 486 uM/L. To be noted: Cardiac atrium. The assay is classed as functional, tissue-based. The method, boiled down: (§2)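 Guinea pig right atrium in vitro, propranolol (0.5 μM) present. Test compounds given up to 486 μM against histamine (0.2–781 μM). Any active compound was run at three dose levels (five observations).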

In assay [4] the target is Histamine H2 receptor (Rattus norvegicus) (UniProt P25102). The assay can be described thus: In vivo agonist activity against histamine H2-receptor in lumen-perfused stomach of atropinized (1 mg/kg) anesthetized rat gastric secretion. The assay is classed as functional, organism-based. The method, boiled down:
(§3)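 Urethane-anesthetized rat, atropinized (1 mg kg⁻¹), lumen-perfused stomach, acid output. Single intravenous doses of compound matched against histamine doses (0.5–1 μM kg⁻¹). Potency relative to histamine compared on peak responses.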

Assay [5] shares this target. The experiment in a line: In vivo antagonist activity against histamine H2-receptor in lumen-perfused stomach of atropinized (1 mg/kg) anesthetized rat gastric secretion at 256 ug/kg; -ve. In kind it is functional, organism-based.
Assay [6] concerns the target Histamine H1 receptor (Cavia porcellus) (UniProt P31389). The experiment in a line: In vitro antagonist activity against histamine H1 receptor in guinea pig ileum in the presence of atropine (0.5 uM). In kind it is functional, tissue-based. A digest of the protocol: (§4)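 Guinea pig ileum in vitro with atropine (0.5 μM) present. Compounds tested against histamine-stimulated contraction (histamine 0.1–109 μM). Cumulative dose–response curves plotted for active compounds at three dose levels (nine observations); pA2 derived.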

The target is the same in assay [7]. The assay can be described thus: In vitro agonist activity against histamine H1 receptor in guinea pig ileum in the presence of atropine (0.5 uM) relative to histamine; -ve; <0.1% of histamine (781 uM/L). In kind it is functional, tissue-based. The method, boiled down:
as §1

The target in assay [8] is Histamine H2 receptor (Cavia porcellus) (UniProt P47747). The assay can be described thus: Antagonist activity was measured for histamine H2-receptor in guinea pig atrium. The assay is classed as functional, tissue-based. To be noted: Cardiac atrium. The method, boiled down:
as §2

The target in assay [9] is Histamine H2 receptor (Rattus norvegicus) (UniProt P25102). The assay can be described thus: In vivo agonist activity against histamine H2-receptor in lumen-perfused stomach of atropinized (1 mg/kg) anesthetized rat gastric secretion at 128 ug/kg; -ve. The assay is classed as functional, organism-based. A digest of the protocol: as §3
Assay [10] shares this target. The experiment in a line: In vivo antagonist activity against histamine H2-receptor in lumen-perfused stomach of atropinized (1 mg/kg) anesthetized rat gastric secretion at 128 ug/kg; -ve. The assay is classed as functional, organism-based.
Assay [11] addresses Histamine H1 receptor (Cavia porcellus) (UniProt P31389). The experiment in a line: In vitro antagonist activity against histamine H1-receptor in guinea pig ileum in the presence of atropine (0.5 uM). The assay is classed as functional, tissue-based. The method, boiled down: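 Isolated guinea pig ileum with atropine (0.5 μM) present. Antagonism measured against histamine (0.1–109 μM)-stimulated contraction. Cumulative dose–response curves plotted for active compounds at three dose levels (nine observations).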

The target is the same in assay [12]. The assay can be described thus: In vitro agonist activity against histamine H1-receptor in guinea pig ileum in the presence of atropine (0.5 uM) relative to histamine; -ve; <0.1% of histamine (781 uM/L). In kind it is functional, tissue-based. The method, boiled down: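 Isolated guinea pig ileum with atropine (0.5 μM) present. Agonist activity assayed up to 781 μM (0.1% histamine). Activity relative to histamine taken from cumulative dose–response curves. A 2+2 parallel assay was run for one compound.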

Assay [13] deals with Histamine H2 receptor (Rattus norvegicus) (UniProt P25102). The experiment in a line: In vivo agonist activity against histamine H2-receptor in lumen-perfused stomach of atropinized (1 mg/kg) anesthetized rat gastric secretion at 256 ug/kg; -ve. In kind it is functional, organism-based. The method, boiled down:
as §3

Assay [14] deals with Histamine H2 receptor (Cavia porcellus) (UniProt P47747). The experiment in a line: Antagonist activity was measured for histamine H2-receptor in guinea pig atrium; -ve; 486 uM/L. The assay is classed as functional, tissue-based. To be noted: Cardiac atrium. A digest of the protocol:
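Isolated guinea pig right atrium with propranolol (0.5 μM) present. Compounds tested as antagonists against histamine (0.2–781 μM) at up to 486 μM. Active compounds run at three dose levels (five observations).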

Assay [15] has as its target Histamine H2 receptor (Rattus norvegicus) (UniProt P25102). The assay can be described thus: In vivo agonist activity against histamine H2-receptor in lumen-perfused stomach of atropinized (1 mg/kg) anesthetized rat gastric secretion at 64 ug/kg; -ve. In kind it is functional, organism-based. A digest of the protocol: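 In vivo, urethane-anaesthetised rat given atropine (1 mg kg⁻¹), lumen-perfused stomach, acid secretion as read-out. Compounds given intravenously as single doses and matched against single histamine doses (0.5–1 μM kg⁻¹).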

In assay [16] the target is Histamine H1 receptor (Cavia porcellus) (UniProt P31389). The assay can be described thus: In vitro antagonist activity against histamine H1-receptor in guinea pig ileum in the presence of atropine (0.5 uM). In kind it is functional, tissue-based. The method, boiled down: as §4
The target of assay [17] is Histamine H2 receptor (Cavia porcellus) (UniProt P47747). The assay can be described thus: Agonist activity was measured for histamine H2-receptor in guinea pig atrium. To be noted: Cardiac atrium. In kind it is functional, tissue-based.
For assay [18], the target named is Histamine H1 receptor (Cavia porcellus) (UniProt P31389). The assay can be described thus: In vitro agonist activity against histamine H1-receptor in guinea pig ileum in the presence of atropine (0.5 uM) relative to histamine. In kind it is functional, tissue-based. The method, boiled down: as §1
Assay [19] has as its target Histamine H2 receptor (Rattus norvegicus) (UniProt P25102). The assay can be described thus: In vivo agonist activity against histamine H2-receptor in lumen-perfused stomach of atropinized (1 mg/kg) anesthetized rat gastric secretion at 512 ug/kg; -ve. The assay is classed as functional, organism-based. The method, boiled down:
as §3

The target is the same in assay [20]. The experiment in a line: In vivo antagonist activity against histamine H2-receptor in lumen-perfused stomach of atropinized (1 mg/kg) anesthetized rat gastric secretion at 512 ug/kg; -ve. In kind it is functional, organism-based.
Assay [21] has the same target. The assay can be described thus: In vivo antagonist activity against histamine H2-receptor in lumen-perfused stomach of atropinized (1 mg/kg) anesthetized rat gastric secretion at 187 ug/kg; weak inhibition. The assay is classed as functional, organism-based. As to conditions: filed as antagonist.
For assay [22], the target named is Histamine H2 receptor (Cavia porcellus) (UniProt P47747). The experiment in a line: Agonist activity was measured for histamine H2-receptor in guinea pig atrium. In kind it is functional, tissue-based. To be noted: Cardiac atrium.
Assay [23] has the same target. The experiment in a line: Antagonist activity was measured for histamine H2-receptor in guinea pig atrium; -ve. The assay is classed as functional, tissue-based. To be noted: Cardiac atrium. A digest of the protocol:
as §2

Assay [24] has as its target Histamine H2 receptor (Rattus norvegicus) (UniProt P25102). The experiment in a line: In vivo agonist activity against histamine H2-receptor in lumen-perfused stomach of atropinized (1 mg/kg) anesthetized rat gastric secretion at 187 ug/kg; -ve. In kind it is functional, organism-based. The method, boiled down:
as §3

Calls of active or inactive are those of the source. No cut-off for these calls is given here.

Chain of Histamine H2 receptor (Rattus norvegicus) (P25102 whole entry, the tested form may be a part): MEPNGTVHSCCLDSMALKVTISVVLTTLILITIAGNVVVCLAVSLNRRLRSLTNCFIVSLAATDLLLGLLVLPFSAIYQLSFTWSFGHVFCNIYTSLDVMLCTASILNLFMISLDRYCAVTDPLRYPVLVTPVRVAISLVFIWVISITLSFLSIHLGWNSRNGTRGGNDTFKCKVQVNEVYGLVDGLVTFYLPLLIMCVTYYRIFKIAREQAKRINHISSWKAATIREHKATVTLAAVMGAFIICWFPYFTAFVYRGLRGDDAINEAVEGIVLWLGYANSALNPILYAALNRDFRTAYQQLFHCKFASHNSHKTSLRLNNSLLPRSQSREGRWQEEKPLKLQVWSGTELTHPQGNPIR
Chain of Histamine H1 receptor (Cavia porcellus) (P31389 whole entry, the tested form may be a part): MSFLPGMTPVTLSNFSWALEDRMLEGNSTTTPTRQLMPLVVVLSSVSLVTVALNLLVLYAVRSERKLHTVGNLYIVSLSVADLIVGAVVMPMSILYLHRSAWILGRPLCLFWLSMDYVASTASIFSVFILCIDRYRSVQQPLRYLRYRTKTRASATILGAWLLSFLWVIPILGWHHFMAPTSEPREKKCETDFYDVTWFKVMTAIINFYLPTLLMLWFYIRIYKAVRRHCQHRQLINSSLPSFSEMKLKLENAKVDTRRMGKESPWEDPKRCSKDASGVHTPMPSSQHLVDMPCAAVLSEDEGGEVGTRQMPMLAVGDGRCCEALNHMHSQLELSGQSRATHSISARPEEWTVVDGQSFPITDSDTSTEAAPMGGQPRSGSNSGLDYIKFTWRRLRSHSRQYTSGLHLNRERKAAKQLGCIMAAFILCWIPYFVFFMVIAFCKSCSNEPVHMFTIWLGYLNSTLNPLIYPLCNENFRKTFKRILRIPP
Chain of Histamine H2 receptor (Cavia porcellus) (P47747 whole entry): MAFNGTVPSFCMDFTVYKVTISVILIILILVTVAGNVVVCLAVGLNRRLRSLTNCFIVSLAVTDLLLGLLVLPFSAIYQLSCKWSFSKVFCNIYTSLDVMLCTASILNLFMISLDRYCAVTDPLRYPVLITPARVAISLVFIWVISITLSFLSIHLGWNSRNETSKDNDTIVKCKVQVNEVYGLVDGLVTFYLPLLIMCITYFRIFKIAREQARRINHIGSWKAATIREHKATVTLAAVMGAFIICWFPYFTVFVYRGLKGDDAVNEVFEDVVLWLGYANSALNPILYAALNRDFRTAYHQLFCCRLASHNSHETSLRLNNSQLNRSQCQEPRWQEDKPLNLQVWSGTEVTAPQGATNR

As for `NCCc1cn(Cc2ccccc2)cn1`, the figures for the Agonist activity in [1] and in assay [4] were 0.4 and 3, respectively. Besides, the Agonist activity entry in assay [2] is “inactive”. This compound also showed an Antagonist activity in [3] of less than 3.3. Besides, the Antagonist activity result in assay [5] is “inactive”.

In the case of `NCCc1ncn(Cc2ccccc2)c1Cc1ccccc1`, the results for the Antagonist activity in assay [6] and in assay [8] were 4.7 pA2 and 4.35, respectively. Moreover, the Agonist activity result in assay [7], in assay [2] and in [9] was “inactive” each time. Further, in assay [10], the Antagonist activity entry is “inactive”.

Turning to `NCCc1cncn1Cc1ccccc1`, the Antagonist activity in [11] is 3.6 pA2; in assay [3], less than 3.3. Further, the Agonist activity result in assay [12], in assay [2] and in [13] was “inactive” in each case. The Antagonist activity entry in [10] was “inactive”.

For the compound `NCCc1[nH]cnc1Cc1ccccc1`, the Antagonist activity in assay [11] was 4.4 pA2; in [14] it was less than 3.3. The Agonist activity result in assay [12], in assay [2] and in assay [15] was “inactive” in each case. Besides, in assay [10], the Antagonist activity result was “inactive”.

In the case of `NCC(Cc1ccccc1)c1c[nH]cn1` (centres undefined), the Antagonist activity is 4 pA2 in assay [16] and less than 3.3 in assay [3]. Further, the Agonist activity turned out to be 1 in assay [17] and 0.1 in assay [18]. In addition, the Agonist activity result in assay [19] was “inactive”. For the same compound, in assay [20], the Antagonist activity result was “inactive”.

Regarding `c1ccc(CNCCc2c[nH]cn2)cc1`, the Agonist activity in assay [18] was determined as 0.4; in assay [4], 0.5; in assay [22], 0.7. Further, the values for the Antagonist activity in assay [3] and in assay [21] were less than 3.3 and “Partial antagonist”, respectively.

Regarding `NCCc1c[nH]c(Cc2ccccc2)n1`, the Agonist activity in assay [1] turned out to be 2.3. For the same compound, the Agonist activity entry in assay [2] and in assay [24] was “inactive” each time. Besides, in assay [23], the Antagonist activity is less than 3.3. In addition, the Antagonist activity result in [10] was “inactive”.
